Key:
[1] = molecular target: T1, Fe(3+)-Zn(2+) purple acid phosphatase (Phaseolus vulgaris, UniProt P80366); experiment: Inhibition of red kidney bean PAP at pH 6.2
T1 sequence (P80366 whole entry): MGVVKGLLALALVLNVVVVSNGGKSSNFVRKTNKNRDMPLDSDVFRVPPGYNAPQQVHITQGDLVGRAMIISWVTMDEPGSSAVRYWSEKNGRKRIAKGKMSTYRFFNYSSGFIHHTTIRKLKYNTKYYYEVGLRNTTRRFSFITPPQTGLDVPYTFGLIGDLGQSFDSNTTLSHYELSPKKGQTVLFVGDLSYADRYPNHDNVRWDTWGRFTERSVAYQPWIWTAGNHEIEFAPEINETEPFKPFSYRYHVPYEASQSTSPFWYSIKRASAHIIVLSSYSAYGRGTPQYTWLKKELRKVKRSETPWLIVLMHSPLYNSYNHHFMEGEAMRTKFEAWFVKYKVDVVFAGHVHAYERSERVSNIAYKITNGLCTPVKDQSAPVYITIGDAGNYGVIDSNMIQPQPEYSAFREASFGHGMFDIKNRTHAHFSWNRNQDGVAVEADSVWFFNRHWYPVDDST
How it was run: (§1)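 Each enzyme was run at its own pH optimum: red kidney bean PAP at pH 6.2 and pig PAP at pH 4.9. IC50 values were determined experimentally. Separate inhibition constants were derived for binding to the free enzyme and to the enzyme–substrate complex.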

[2] = Inhibition of human PAP
[3] = Inhibition of pig PAP at pH 4.9; parameters: species or system Sus scrofa; how it was run: as §1

SMILES	IC50 [1]	IC50 [3]	IC50 [2]
O=P(O)(O)C(O)c1cccc2ccccc12 (stereo not given)	5000 µM		
O=C(c1ccccc1)C(C(=O)c1ccccc1)(c1cccc2ccccc12)P(=O)(O)O			1.4 µM
O=P(O)(O)Cc1cccc2ccccc12	> 7000 µM		30 µM

The next lines start with results.

IC50 [1]	IC50 [3]	SMILES	IC50 [2]
100 µM	30 µM	CCCCCCCCOC(c1cccc2ccccc12)P(=O)(O)O (racemic)	
8 µM	20 µM	CCCCCCCCCCOC(c1cccc2ccccc12)P(=O)(O)O (racemic)	
1000 µM	430 µM	CCCCCCOC(c1cccc2ccccc12)P(=O)(O)O (racemic)	
